The list is not random: actives were taken first. Their share in the collection is about 2.7%.
OXTR potentiator – human OXTR potentiators, primary screen, fluorescence, CHO-OTR cells, Fluo-8 calcium. AID 2445, 2010. activation, % at 3 µM. actives 0.061% (n = 320,000). Fluo-8 calcium fluorescence, potentiator mode; 0% = oxytocin EC15, 100% = EC100. Oxytocin receptor (Homo sapiens), P30559;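 active = activation above that plate's cutoff, the mean activation of tested compounds plus 3 SD, cut at about 6.6% in these data, passing the limit was not always enough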
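Assay system: CHO cell line stably expressing human OTR. Reagent: EC15 oxytocin agonist. Dosing: single dose, 3.0 µM nominal final compound concentration. Timing: compound 6 min at room temperature before oxytocin, 100 s read. Signal: kinetic Fluo-8 calcium fluorescence. Controls: oxytocin EC15 low and EC100 high.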
OX1R antag-1 – antagonists of human orexin 1 receptor (OX1R). AID 485270, 2010. Orexin/Hypocretin receptor type 1 (Homo sapiens), O43613. OX1R-expressing cells, FRET antagonist read-out. actives 1.8% (n = 330,000). inhibition, % at 6.6 µM; in the data active = inhibition mostly above about 38%, no sharp cut-off; inactive = mostly below about 40%
V1aR counter – agonists of human V1a receptor, primary screen, counter-screen for OXTR agonist project, fluorescence, CHO-V1R cells | actives 0.25% (n = 320,000) | activation, % at 3 µM | Fluo-8 calcium fluorescence, agonist mode; 0% DMSO, 100% 3 nM vasopressin | Vasopressin V1a receptor (Homo sapiens), P37288;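 active = activation above the mean activation of all tested compounds plus 3 SD, per screening run, cut at about 20% in these data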;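 note: signal is peak over basal fluorescence ratio across a 100 second FLIPR read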
Target sequence (P37288 whole entry, looked up): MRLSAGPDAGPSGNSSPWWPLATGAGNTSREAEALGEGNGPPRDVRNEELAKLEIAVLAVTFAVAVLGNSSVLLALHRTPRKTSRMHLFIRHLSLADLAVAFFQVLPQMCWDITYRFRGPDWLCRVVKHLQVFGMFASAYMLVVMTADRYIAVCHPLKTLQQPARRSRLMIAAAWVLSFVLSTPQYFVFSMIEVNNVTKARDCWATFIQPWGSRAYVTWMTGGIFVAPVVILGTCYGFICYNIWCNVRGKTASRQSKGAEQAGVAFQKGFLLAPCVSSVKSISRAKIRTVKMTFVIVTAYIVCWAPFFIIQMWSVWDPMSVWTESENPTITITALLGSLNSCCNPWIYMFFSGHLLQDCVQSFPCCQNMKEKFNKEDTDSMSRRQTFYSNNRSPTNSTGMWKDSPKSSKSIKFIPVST
OXTR agonist – human OXTR agonists, primary screen, fluorescence, CHO-OTR cells, Fluo-8 calcium | AID 2435, 2010 | Fluo-8 calcium fluorescence; normalized: DMSO 0%, oxytocin 100% | activation, % at 3 µM | Oxytocin receptor (Homo sapiens), P30559 | actives 0.32% (n = 320,000);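 active = activation above the mean of all tested compounds plus 3 SD, cutoff set per screening run, cut at about 20% in these data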;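 note: peak over basal fluorescence ratio from a 100 s FLIPR kinetic read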
CHO parental Ca – ATP-evoked calcium signal inhibitors, parental CHO, primary screen, counter-screen for OX1R antagonist project, cell-based, fluorescence, Fluo-8 calcium dye; parental CHO-K1, ATP-induced calcium, Fluo-8 fluorescence; inhibition, % at 5.6 µM; actives 0.63% (n = 330,000); AID 463079, 2010;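 active = inhibition above that plate's mean sample inhibition plus 3 SD, cut at about 26% in these data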
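Assay system – parental CHO cells · Reagent – ATP stimulus · Detection – intracellular calcium via Fluo-8 no-wash fluorescent dye · Evaluation – percent inhibition of ATP-evoked calcium rise, normalized to controls · Controls – ATP wells versus no-ATP DMSO wells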
OX1R antag-2 – OX1R (HCRTR1) antagonists, primary screen, fluorescence, CHO/OX1R cells, Fluo-8 calcium, orexin A. Orexin/Hypocretin receptor type 1 (Homo sapiens), O43613. Fluo-8 calcium fluorescence. inhibition, % at 5 µM. actives 0.43% (n = 330,000). AID 434989, 2010;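 active = inhibition above its plate's threshold, mean inhibition of all tested compounds on the plate plus 3 SD, cut at about 37% in these data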
Hits are given with their value; i = inactive.

SMILES	OXTR potentiator	OX1R antag-1	V1aR counter	OXTR agonist	CHO parental Ca	OX1R antag-2
O=C(Nc1ccc(N2CCOCC2)cc1)Nc1ccc2nc(-c3ccco3)c(-c3ccco3)nc2c1	i	51	i	i	i	i
CC(C)CN(C(=O)COC(=O)c1ccccc1NCc1ccco1)c1c(N)n(Cc2ccccc2)c(=O)[nH]c1=O	i	75	i	i	i	i
CC(Oc1ccc(C(=O)c2ccccc2)cc1)C(=O)Nc1ccc(S(N)(=O)=O)cc1 (centres undefined)	i	i	22	33	i	i
COc1ccc(OC)c(N(CC(=O)NC2CC3CCC2C3)S(=O)(=O)c2ccccc2)c1 (centres undefined)	i	46.3	i	i	i	i
Cc1occc1-c1nnc(SCC(=O)Nc2nc(C(C)(C)C)cs2)o1	i	i	i	i	36.1	i
O=C(Cn1ccc2cc(S(=O)(=O)N3CCCC3)ccc21)NCCc1ccccc1	i	55	i	i	i	i
COc1ccc([C@H]2C(C(=O)O)=C[C@@H](C(C)(C)C)N2S(=O)(=O)c2ccc(C)cc2)cc1OC	i	i	i	i	i	i
COc1cccc(C(=O)C2CCCN(C(=O)c3cccc(C#CC(C)(C)O)c3)C2)c1 (centres undefined)	i	i	i	i	i	i
Cc1ccc(NC(=O)CC(C)c2ccccc2)cc1S(=O)(=O)N1CCOCC1 (centres undefined)	i	37	i	i	i	i
COc1ccc2oc(C(=O)OCC(=O)NCc3ccccc3OC)c(C)c2c1	i	i	i	i	56	i
Cc1ccc2nsnc2c1S(=O)(=O)NCc1cccnc1	i	i	i	i	i	i
COc1ccc(C)cc1Nc1n[n+](-c2ccccc2)c(-c2ccc(OC)c(OC)c2OC)s1	i	i	i	i	i	i
COc1ccc2cc(/C=C3\SC(=S)NC3=O)c(N3CCOCC3)nc2c1	i	74	i	i	i	i
Cc1cc(C(=O)OCC(N)=O)c(C)n1-c1ccccc1	i	i	i	i	i	i
COc1cc(C(=O)Nc2scc(-c3ccc(Br)cc3)c2C(=O)O)cc(OC)c1OC	i	54.2	i	i	i	i
Cc1occc1C(=O)N1CCCC(CO)(Cc2ccc(F)cc2F)C1 (centres undefined)	i	i	i	i	i	i
Oc1ccc(Cl)cc1Cc1cc(Cl)ccc1O	i	46	i	i	i	i
O=C(CSc1ccc(-c2cccs2)nn1)NCc1ccccc1Cl	i	70	i	i	i	i
O=C(COc1ccc(Cl)cc1)Nc1ccc2c(c1)C(=O)NC2=O	i	i	i	i	i	i
CC1=C/C(=C\C=C(C#N)C#N)N(C)c2ccccc21	i	i	32	23	33	44
Cc1sc2nc3ccc(N4CCCCC4)nn3c(=O)c2c1C	i	75.6	i	i	i	i
NC(=S)NNC(=O)C12CC3CC(CC(C3)C1)C2	i	i	23	34	i	i
CC(NC(=O)C1CCN(C(=O)c2ccc(F)cc2)CC1)c1ccc(S(N)(=O)=O)cc1 (centres undefined)	i	i	i	i	i	i
C=C(C(=O)Oc1ccccc1C(C)(C)C)c1ccccc1	i	i	i	i	i	i
CCOC(=O)/C(=C\C=C1/Sc2cc(OCC)c(OCC)cc2N1CC)C(C)=O	i	i	92	148	69	91
SMILES	OXTR potentiator	OX1R antag-1	V1aR counter	OXTR agonist	CHO parental Ca	OX1R antag-2
CC(C)CC1c2[nH]c3ccccc3c2CCN1C(=O)CCC(=O)N(C)C (centres undefined)	i	i	i	i	i	i
CCOc1ccc(S(=O)(=O)N2CCC(C(=O)Nc3cc(S(C)(=O)=O)ccc3Cl)CC2)cc1	i	i	i	i	i	i
CN1CCN(NC(=O)c2cc([N+](=O)[O-])cc([N+](=O)[O-])c2)CC1	i	71	i	i	i	i
CC(C)Cn1c(N)c(C(=O)COC(=O)Cc2cccs2)c(=O)n(C)c1=O	i	i	i	i	i	i
COc1cc(NC(=O)c2cc(-c3cccc(O)c3)on2)cc(OC)c1OC	i	38	i	i	i	i
C[C@]1(C2CCCC2)Cc2cc(OCC(=O)O)c(Cl)c(Cl)c2C1=O	i	i	i	i	i	i
COc1cccc(NC(=O)CN2CCN(C(=O)c3ccco3)CC2)c1	i	i	i	i	i	i
COc1ccc(NC(=O)COC(=O)c2c3c(nc4ccccc24)CCCC3)cc1Cl	i	75.2	i	i	i	i
Cc1ccc(CN2CCN(CC(=O)N=Nc3c(O)[nH]c4ccccc34)CC2)cc1	i	66	i	i	i	i
COc1ccc2nc3ccccc3nc2c1NC(=O)c1ccccc1Cl	i	51.2	i	i	i	i
N#CC1=C(N)SC(N)=C(C#N)C1CCc1ccccc1	i	i	i	i	i	i
CC(C)(C)OC(=O)C[C@@H]1C/C=C\C[C@H](CC(=O)N(CCO)Cc2ccccc2)C(=O)NC[C@@H](c2ccccc2)OC1=O	i	54	i	i	i	i
COc1cc(N=Nc2ccc3ccccc3c2)ccc1O	i	i	i	i	i	i
CCOC(=O)C1C(=O)C=C(/C=C/c2ccc(N(C)C)cc2)CC1c1ccccc1 (centres undefined)	i	i	45.0	38.1	40.7	i
Cc1ccc(CNC(=O)C2CSC3(C)CCC(=O)N23)cc1 (centres undefined)	i	i	i	i	i	i
CCOC(=O)c1ccc(NC(=O)Nc2ccc(F)cc2)cc1	i	52.0	i	i	i	i
Nn1c(SCc2ccccc2)nc2c(cnn2-c2ccccc2)c1=O	i	i	i	i	i	i
CC(=O)Nc1cccc(-c2cn3ccccc3n2)c1	i	i	i	i	i	i
COc1cc(C(C)=O)ccc1OCC(=O)Nc1ccc(C)c(S(=O)(=O)N2CCCCCC2)c1	i	i	i	i	33	53
Cn1nc([N+](=O)[O-])c(C(C#N)c2ccccn2)c(Cl)c1=O (centres undefined)	i	i	i	i	i	i
COc1ccccc1NS(=O)(=O)c1ccc(C(=O)N2CCCC(C)C2)cc1 (centres undefined)	i	i	i	i	i	i
CC(C)[C@H](NC(=O)c1cccc(CN(Cc2ccccc2)C(=O)c2ccccc2)c1)C(=O)O	i	i	i	i	i	i
Cc1nc2ccccc2c2oc(C(=O)NCc3ccccn3)cc12	i	i	i	i	i	i
